# Experimental data of several laboratories.
# Each line is one published result; the experiments were not run side by side.
# Target: Receptor tyrosine-protein kinase erbB-4 (ERBB4, Homo sapiens, UniProt Q15303)
SMILES,observed,action,method,tested at,endpoint,result
CC(C)CC(=O)N1CCc2nc(-c3ccc(Br)cc3)nc(N(C)Cc3ccccc3)c2C1,cell-free assay,,competition with immobilised ligand,0.1 µM,remaining binding,94%
COc1cc2c(N3CCN(C(=O)Nc4ccc(OC(C)C)cc4)CC3)ncnc2cc1OCCCN1CCCCC1,cell-free assay,,,0.5 µM,remaining signal,97.3%
COc1cc(Nc2cnc(C#N)c(O[C@H](C)CN(C)C)n2)ncc1-c1cnn(C)c1,enzyme activity,inhibitor,radiometric,10 µM,remaining activity,94%
COc1cc2nccc(Oc3ccc(NC(=O)c4c5n(n(-c6ccc(F)cc6)c4=O)CCCC5)cc3)c2cc1OC,enzyme activity,inhibitor,,0.1 µM,inhibition,-17%
COc1cc(Cl)c(C(=O)N[C@@H](CN[C@H]2CC[C@@H](N)CC2)Cc2ccc(C#N)cc2)cc1-c1ccc(CN[C@H](C)c2ccc(C)cc2)o1,enzyme activity,inhibitor,,1 µM,remaining activity,99%
CNC(=O)c1cc(Oc2ccc(NC(=O)Nc3ccc(Cl)c(C(F)(F)F)c3)cc2)ccn1,enzyme activity,inhibitor,,0.3 µM,inhibition,-7%
CC(C)(C)c1nc2c(s1)c1nc(N)ncc1c1ccc(NS(=O)(=O)c3c(F)cccc3F)c(F)c12,enzyme activity,inhibitor,radiometric,1 µM,remaining activity,80%
CCN(CC)CCNC(=O)c1c(C)[nH]c(/C=C2\C(=O)Nc3ccc(F)cc32)c1C,cell-free assay,,,0.5 µM,remaining signal,94.8%
CCCS(=O)(=O)Nc1ccc(F)c(C(=O)c2c[nH]c3ncc(-c4ccc(Cl)cc4)cc23)c1F,enzyme activity,inhibitor,,1 µM,inhibition,< 10%
Cc1sc(C(=O)NC2COC2)cc1-n1cc(NC(=O)Nc2c(F)cccc2Cl)cn1,enzyme activity,inhibitor,,10 µM,remaining activity,95%
Cc1ccc(Nc2nccc(N(C)c3ccc4c(C)n(C)nc4c3)n2)cc1S(N)(=O)=O,enzyme activity,inhibitor,,0.3 µM,inhibition,-9%
Cn1c(=O)n(-c2ccc(C(C)(C)C#N)cc2)c2c3cc(-c4cnc5ccccc5c4)ccc3ncc21,enzyme activity,inhibitor,,10 µM,remaining activity,117%
COc1cc(/C=C/C(=O)CC(=O)/C=C/c2ccc(O)c(OC)c2)ccc1O,enzyme activity,inhibitor,,1 µM,activity vs control,71%
Cc1ccc(C(=O)Nc2ccc(CN3CCN(C)CC3)c(C(F)(F)F)c2)cc1C#Cc1cnc2cccnn12,enzyme activity,inhibitor,,23.5 nM,remaining activity,57%
O=C(NC[C@@H]1[C@H]2CN(C(=O)OCc3cc(C(F)(F)F)cc(C(F)(F)F)c3)C[C@@H]12)c1ccc2[nH]nnc2c1,cell-free assay,,competition with immobilised ligand,1 µM,remaining binding,100%
FC(F)c1nc2ccccc2n1-c1nc(N2CCOCC2)nc(N2CCOCC2)n1,enzyme activity,inhibitor,,10 µM,remaining activity,103%
Cc1cc(-n2nc(Cc3cc(F)cc(C(F)(F)F)c3)nc2C)ccc1C(N)=O,cell-free assay,,competition with immobilised ligand,1 µM,remaining binding,67%
O=C(CSc1nc2nccnc2c(=O)n1CCc1ccccc1)Nc1nccs1,enzyme activity,inhibitor,,10 µM,inhibition,-4%
O=C(Nc1cccnn1)N1CCC(=Cc2cccc(Oc3ccc(C(F)(F)F)cn3)c2)CC1,cell-free assay,,competition with immobilised ligand,1 µM,remaining binding,100%
N#CCCc1ccc2c(c1)-c1[nH]c3ccc([N+](=O)[O-])cc3c1CC(=O)N2,cell-free assay,,,0.5 µM,remaining signal,91.8%
O=C(NCc1ncc(C(F)(F)F)cc1Cl)c1ccc2c(c1)C1(CCS(=O)(=O)CC1)[C@@H](C1CC1)N2S(=O)(=O)c1ccc(F)cc1,cell-free assay,,competition with immobilised ligand,1 µM,remaining binding,72%
C=CC(=O)Nc1cc(Nc2nccc(Nc3cc(Cl)c(F)cc3C(C)(C)O)n2)c(OC)cc1N1CC[C@@H](N(C)C)C1,enzyme activity,inhibitor,,1 µM,inhibition,88%
CN(C)c1ncnc(-c2ccc3nc(Nc4cc(CN5CCN(C(=O)CC(F)(F)F)CC5)ccn4)[nH]c3c2)c1Cl,cell-free assay,,competition with immobilised ligand,1 µM,remaining binding,99%
COc1cc2ncnc(Nc3ccc(Oc4ccccc4)cc3C)c2cc1OC,enzyme activity,inhibitor,,1 µM,inhibition,98%
CO[C@@H](C)c1c(Nc2ccc([C@H](N(C)C(=O)C3CCS(=O)(=O)CC3)C(F)(F)F)cc2)cnc2cc(Cl)nn12,cell-free assay,,competition with immobilised ligand,1 µM,remaining binding,84%
COc1cc2ncnc(Nc3ccc(F)c(Cl)c3)c2cc1OCCCN1CCOCC1,cell-free assay,,,0.5 µM,remaining signal,24.2%
O=C(O)[C@H]1[C@H](Cn2nnc3ccccc3c2=O)CC[C@@H]1C(=O)c1ccc(OCCC2CCOCC2)cc1,cell-free assay,,competition with immobilised ligand,1 µM,remaining binding,89%
Nc1ncnc2occ(-c3ccc(NC(=O)Nc4cc(C(F)(F)F)ccc4F)cc3)c12,cell-free assay,inhibitor,,20 µM,remaining signal,57%
